# Rows were chosen to be rich in hits. Some 1.9% of all compounds tested hit in one or more screens of this group.
# APJ antagonist = blocks the human apelin receptor APJ | AID 2521 | inhibition, % at 20 µM | 330,000 tested, 0.32% active | CHO-K1 APJ beta-arrestin complementation, luminescence | P35414;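 active = inhibition above about 40% at 20 µM, limit read from the data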;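 note: cells challenged with 10 nM apelin-13 agonist together with compound; plate controls were apelin-13 plus DMSO wells for no effect and DMSO wells lacking apelin-13 for full effect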
# Target sequence (P35414 whole entry, looked up): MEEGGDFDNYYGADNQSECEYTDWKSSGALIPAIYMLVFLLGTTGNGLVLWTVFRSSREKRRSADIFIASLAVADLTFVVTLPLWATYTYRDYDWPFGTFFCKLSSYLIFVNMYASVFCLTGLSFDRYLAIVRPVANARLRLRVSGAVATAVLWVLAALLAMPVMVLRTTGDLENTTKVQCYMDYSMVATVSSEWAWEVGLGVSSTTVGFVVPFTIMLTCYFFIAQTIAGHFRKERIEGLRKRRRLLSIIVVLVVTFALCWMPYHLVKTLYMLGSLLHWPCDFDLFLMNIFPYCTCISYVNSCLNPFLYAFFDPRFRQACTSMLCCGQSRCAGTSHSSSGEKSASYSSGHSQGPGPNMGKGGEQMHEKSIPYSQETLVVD
# CXCR6 inh = CXCR6 (human) receptor inhibition. AID 602244. 360,000 tested, 0.36% active. O00574. inhibition, % at 20 µM. CHO-K1 PathHunter CXCR6 beta-arrestin, luminescence; in the data active = inhibition above about 34%, passing the limit was not always enough;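 note: antagonist mode with CXCL16 agonist at 10 nM final; 0% = 10 nM CXCL16 with DMSO and 100% = unstimulated wells without agonist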
# EBI2 block = EBI2 (human) antagonism; AID 651636; 360,000 tested, 0.81% active; inhibition, % at 5 µM; P32249; EBI2 beta-arrestin recruitment, luminescence, 7a,25-OHC stimulated; in the data active = inhibition above about 38%;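 note: enzyme fragment complementation signal reports receptor beta-arrestin coupling in cells; 0% = agonist plus DMSO wells and 100% = wells without agonist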
# APJ agonist = activates the human apelin receptor APJ; 330,000 tested, 0.11% active; P35414; CHO-K1 APJ PathHunter beta-arrestin, luminescence; 0% DMSO wells, 100% apelin; activation, % at 20 µM;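 active = activation more than six SD over the plate average, tested at 20 µM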;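 note: 0% = DMSO alone and 100% = apelin-13 at 10 nM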
#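 assay system = CHO-K1 APJ beta-arrestin complementation cell line | input = cell density 1000 per well | dosing = compound 20 µM once, DMSO 1% | timing = compound 90 min 25 °C, reagent 1 h | measured by = luminescence from split beta-galactosidase complementation, Galacton Star/Emerald II substrate | read-out basis = APJ agonist activity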
# CCR6 antag = blocks CCL20-driven beta-arrestin recruitment at human CCR6; P51684; CHO-K1 CCR6 PathHunter beta-arrestin, luminescence, CCL20-stimulated; 340,000 tested, 0.49% active; inhibition, % at 20 µM; AID 493098;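 active = compounds whose inhibition of the agonist-driven luminescence signal at 20 µM reaches about 50%, limit read from the data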;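 note: cells stimulated with CCL20 at 14 nM final; plate controls were DMSO with CCL20 for no effect and DMSO without agonist for full effect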
# H9c2 TAG inh = reduces triacylglycerol accumulation in H9c2 cells; Nile Red lipid (TAG) fluorescence; cells loaded with 200 µM oleic acid; inhibition, % at 12.5 µM; 230,000 tested, 0.66% active;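 active = pattern-corrected inhibition of lipid staining of at least 50% with the nuclear-stain viability signal not falling by more than 50%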;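 note: 0% = DMSO wells and 100% = triacsin C control wells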
# TAG conf = confirmation of triacylglycerol accumulation inhibitors. shares compounds with H9c2 TAG inh. H9c2 lipid accumulation, Nile Red fluorescence; cells loaded with 200 µM oleic acid. inhibition, % at 12.5 µM. 990 tested, 71% active. AID 651629;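 active = mean inhibition across replicates of 40% or more; inactive = mean inhibition below 40%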;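 note: plate controls were DMSO only wells for no effect and Triacsin C treated wells for full effect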
# The depositor's hits bear a star; / = not tested or not shown.
SMILES,APJ antagonist,CXCR6 inh,EBI2 block,APJ agonist,CCR6 antag,H9c2 TAG inh,TAG conf
CN(Cc1ccc(Cl)cc1)C(=O)CCl,6,-2,-6,1,-4,52*,60*
COc1ccc(CC(N)c2csc(NC(=O)Nc3ccccc3-c3ccccc3)n2)cc1 (centres undefined),/,-14,-5,/,/,73*,87*
CCN(CC(=O)Nc1c(F)cccc1F)C(=O)CSC(=S)N1CCCC1,9,12,-7,1,-2,-14,/
CCOC1=C2[C@H](c3ccccc3)N(S(=O)(=O)c3ccc(C)cc3)C(C(C)(C)C)[C@H]2n2c(=O)n(-c3ccccc3)c(=O)n2C1 (some centres undefined),/,0,6,/,/,/,/
NC(c1csc(Nc2ccc(C(=O)c3ccccc3)cc2)n1)C1CCCCC1 (centres undefined),/,-14,1,/,/,57*,36
O=C(Nc1nc2ccc(C(=O)N3CCCCC3)cc2s1)C1CCCCC1,-9,1,2,-1,4,64*,68*
CN(CC(=O)Nc1cccc(F)c1)C(=O)c1ccc(S(=O)(=O)N2CCCC2)cc1,9,1,-7,-3,3,-16,/
COc1ccc(C[C@H]2CN3C(=NC[C@@H]3Cc3ccc(O)cc3)N2CCNC(=O)c2ccc(C)c(Br)c2)cc1,17,-2,14,16,5,62*,49*
COc1cc(-c2coc3c(C(=O)NCc4ccc(C(F)(F)F)cc4)cccc23)ccc1O,/,1,16,/,/,54*,27
CC1=C(C(=O)OCc2ccccc2)C(c2ccccc2)NC(=O)N1 (centres undefined),9,-4,-5,-1,10,3,/
CCc1cccc(C)c1NC(=O)c1cc(=O)[nH]c2ccc(S(=O)(=O)N3CCOCC3)cc12,3,3,3,-2,-2,-3,/
Cc1cc(C)c2nc(SCC(=O)Nc3ccccc3N3CCOCC3)c(C#N)cc2c1,-17,7,40,-1,0,3,/
CC(C)CNC(=O)c1coc(=O)c(Br)c1,-8,-1,-1,-3,1,60*,17
CC1(c2nnc(-c3ccc(F)cc3)o2)CC(c2ccc(Cl)cc2)=NO1 (centres undefined),-5,3,5,-3,13,/,/
CC(Sc1nc(NCc2ccccc2)nc(N2CCOCC2)n1)C(=O)Nc1ccccc1 (centres undefined),-6,8,10,1,0,70*,47*
CCn1cc(C(=O)NN)c(=O)c2cc(F)c(N3CCCCC3)cc21,-3,-11,4,-2,10,/,/
CCOc1ccccc1NC(=O)N1CCCC1C(=O)Nc1ccc(-n2cnnn2)c(C)c1 (centres undefined),0,5,-11,1,14,56*,39
CCCCNC(=O)c1cnc(Cc2c[nH]c3ccccc23)c(I)c1,/,-4,3,/,/,65*,15
CN1CCN(C(=O)c2ccc(Cl)cc2)CC1,-6,4,-1,0,4,/,/
CCOC(=O)C1(C(=O)OCC)C(C)CC(=O)N1c1ccccc1OC (centres undefined),/,-2,-17,/,/,-10,/
CC1CCC/C(=C\c2ccc(O)cc2)C1=O (centres undefined),6,-9,12,0,3,3,/
O=C(CN1CCN(c2ccccn2)CC1)Nc1ccc([N+](=O)[O-])cc1C(=O)Nc1ccccc1F,-12,4,-19,5,21,7,/
Cc1ccc(S(=O)(=O)Nc2c(C)cc(C)nc2Cl)cc1,-3,1,-9,-1,0,/,/
CC(C)C[C@@H](CNC(=O)OC(C)(C)C)NC(=O)c1nc[nH]c1C(=O)N[C@@H](CC(C)C)C(=O)CNC[C@H](CC(C)C)NC(=O)c1nc[nH]c1C(=O)N[C@@H](Cc1c[nH]c2ccccc12)C(=O)OC(C)(C)C,-4,-15,3,-1,0,60*,52*
Cn1c(N)c(C(=O)COC(=O)c2ccc([N+](=O)[O-])o2)c(=O)n(C)c1=O,-68,-21,-4,7,-3,88*,101*
COc1ccc(-c2nc(NC(=O)C3CCN(c4nc5ccccc5o4)CC3)sc2C)cc1,-1,6,-1,3,-5,66*,58*
NC(=NCCc1ccccc1)NC(=O)c1cc(Cl)ccc1O,-13,0,2,-5,-5,14,/
